# KCNK9 block: KCNK9 potassium channel inhibitors, primary screen, HEK293 cells, thallium flux. AID 488922, 2010. FluxOR thallium flux fluorescence; stronger effect = lower value. Potassium channel subfamily K member 9 (Homo sapiens), Q9NPC2. hit rate 1.2% among 310,000. B-score at 10 µM;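 active = ratio B-score over 3 SD below the library mean, with starting fluorescence within 5 SD of its mean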;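 also: negative B-score means less thallium flux so channel inhibition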
# KCNK3 inh: human KCNK3 channel inhibitors, primary screen, CHO cells, FluxOR thallium flux, B-score; FluxOR fluorescence; stronger effect = lower value; B-score at 10 µM; hit rate 0.84% among 340,000; AID 602410, 2012;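 active = B-score under library mean minus 4 SD, starting fluorescence ratio at most library mean plus 5 SD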;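 also: more negative B-score means stronger inhibition of thallium flux through KCNK3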
# hERG protect: hERG rescue from dofetilide block, primary screen, cell-based, CHO-hERG, FluxOR thallium flux, dofetilide IC70. Voltage-gated inwardly rectifying potassium channel KCNH2 (Homo sapiens), Q12809. dofetilide IC70 present. activation (rescue from dofetilide block), less the hit threshold, % at 10 µM. hit rate 0.51% among 310,000. AID 1511, 2009;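 active = activation above the mean of controls blocked by dofetilide plus 5 SD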;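 also: thallium influx through hERG after potassium depolarization seen as dye fluorescence rise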
# KCNQ1 block: inhibitors of human KCNQ1 channel, primary screen, cell-based, thallium flux, high-throughput | CHO-K1 KCNQ1, FluxOR thallium flux fluorescence; stronger effect = higher value | B-score at 10 µM | hit rate 1.3% among 310,000 | AID 2642, 2010;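 active = compounds whose thallium flux B-score, printed positive for inhibition, exceeds three library SD while starting fluorescence stays within three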;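 also: channel opened by potassium depolarization with thallium stimulus after 20 min compound exposure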
# Kir21 inh: inhibitors of mouse Kir2.1 inward-rectifier potassium channel | Inward rectifier potassium channel 2 (Mus musculus), P35561 | HEK293-Kir2.1, FluxOR thallium flux fluorescence; stronger effect = lower value | B-score at 10 µM | hit rate 0.85% among 310,000 | AID 1672, 2009;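 active = fluorescence ratio B-score at or below minus 3 SD of library scores, with starting-brightness B-score within 2 SD, cut at about -4.2 in these data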;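 also: channel flux triggered by added potassium and thallium sulfate stimulus; B-score of peak minus minimum fluorescence over baseline after thallium stimulus; more negative B-score means stronger Kir2.1 block with less thallium influx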
# Target sequence (P35561 whole entry, looked up): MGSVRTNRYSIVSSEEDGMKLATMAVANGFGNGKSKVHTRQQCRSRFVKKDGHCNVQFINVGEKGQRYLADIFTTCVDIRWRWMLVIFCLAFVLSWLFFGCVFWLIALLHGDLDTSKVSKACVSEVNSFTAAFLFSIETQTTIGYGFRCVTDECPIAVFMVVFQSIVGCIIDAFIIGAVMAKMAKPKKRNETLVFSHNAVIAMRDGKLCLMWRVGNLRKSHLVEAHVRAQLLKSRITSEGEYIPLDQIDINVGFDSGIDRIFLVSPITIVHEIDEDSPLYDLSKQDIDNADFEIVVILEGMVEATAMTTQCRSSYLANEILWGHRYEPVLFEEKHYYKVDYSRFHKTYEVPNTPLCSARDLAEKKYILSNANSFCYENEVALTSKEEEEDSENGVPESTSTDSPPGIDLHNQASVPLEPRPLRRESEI
# KCNQ1 pot: potentiators or activators of KCNQ1 channel, primary screen, cell-based, thallium flux, high-throughput. Potassium voltage-gated channel subfamily KQT member 1 (Homo sapiens), P51787. CHO-K1 KCNQ1, thallium flux FluxOR fluorescence; stronger effect = higher value. B-score at 10 µM. hit rate 0.35% among 310,000;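 active = fluorescence ratio B-score, a plate-corrected score, at least three library SD, with initial intensity B-score within 5 SD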
#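 assay system = KCNQ1-transfected CHO-K1 cells | medium = assay buffer with matched DMSO | probe or stimulus = depolarizing K+/Tl+ stimulus, K2SO4 and Tl2SO4 each 12.5 mM in 5x stock | dosing = single dose | incubation = dye 90 min, compound 20 min, room temperature | detection = kinetic FluxOR fluorescence, 10 s baseline plus 110 s post-stimulus | evaluation = ratio B score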
# KCNK9 inh conf: KCNK9 potassium channel inhibitors, confirmation, HEK293 cells, thallium flux, duplicate. shares compounds with KCNK9 block. FluxOR thallium flux fluorescence. inhibition, % at 10 µM. hit rate 43% among 4,900. AID 492992, 2010;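 active = thallium signal inhibited by more than 5 SD of the compound-free buffer control wells, on both duplicate plates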
# Kir2-1 spec: mouse Kir2.1 channel inhibition, confirmation, selectivity assay for KCNK9 modulator project, cell-based, HEK293, thallium flux; shares compounds with KCNK9 block; Kir2.1 cells, FluxOR thallium flux fluorescence; inhibition, % at 10 µM; hit rate 4% among 4,900; AID 492993, 2010;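 active = thallium signal drop more than 5 SD beyond the mean of the no-compound control wells, seen in both duplicate plates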;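 also: signal is fluorescence rise after thallium addition divided by baseline fluorescence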
# KCNK9 uninduced: thallium flux in non-induced HEK293 cells, confirmation, counter-screen for KCNK9 inhibitor project, cell-based, second counter screen, non-induced KCNK9-HEK293 | hit rate 40% among 4,900 | inhibition, % at 10 µM | FluxOR thallium flux | shares compounds with KCNK9 block;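 active = thallium signal drop beyond 5 SD of the untreated control mean, on both duplicate plates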
# KCNK3 confirm: retest of human KCNK3 channel inhibitors, confirmation, CHO cells, FluxOR thallium flux, triplicate | ratio percent of control, % at 10 µM | shares compounds with KCNK3 inh | hit rate 99% among 2,400 | AID 651638, 2012 | FluxOR fluorescence; 0% buffer, 100% carvedilol maximal block;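 active = ratio percent of control, averaged over triplicates, above buffer control mean plus 5 SD, cut at about 64% in these data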;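 also: ratio is the fluorescence rise from min to max over baseline after thallium stimulus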
# KCNK3 noninduced: thallium flux inhibition in non-induced cells, primary screen, counter-screen for KCNK3 inhibitor project, cell-based, non-induced KCNK3 line, FluxOR thallium, triplicate; shares compounds with KCNK3 inh; non-induced KCNK3 parental cells; stronger effect = lower value; thallium flux ratio (lower = more inhibition) at 10 µM; hit rate 40% among 2,400; AID 651747, 2012;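 active = thallium flux ratio, averaged over three wells, more than 5 SD below the buffer control mean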;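 also: host cells are CHO cells without KCNK3 induction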
# Hits are given with their value; . = inactive; / = no result shown. The list is not random: actives were taken first. Their share in the collection is about 3.8%.
SMILES,KCNK9 block,KCNK3 inh,hERG protect,KCNQ1 block,Kir21 inh,KCNQ1 pot,KCNK9 inh conf,Kir2-1 spec,KCNK9 uninduced,KCNK3 confirm,KCNK3 noninduced
O=C(c1ccco1)N1CCN(c2nc(C3CC3)nc3sc4c(c23)CCCC4)CC1,-18.8,-8.7,.,.,.,.,66.0%,.,27.5%,116.7,0.134
Cc1cc(/C=N/NC(=O)c2cccs2)c(C)n1-c1ccccc1,-10,-10.2,.,.,.,.,43.0%,.,.,118.3,0.139
COc1ccc2cc(C(=O)C3CCCN(C(=O)c4cnn(C(C)C)c4)C3)ccc2c1 (centres undefined),.,.,.,.,.,.,.,.,.,/,/
O=C(Nc1cc(Cl)ccc1Cl)N1CCN(C(=O)Nc2cc(Cl)ccc2Cl)CC1,/,.,/,/,/,/,/,/,/,/,/
N#Cc1ccc(-c2ccc(OCC(=O)Nc3cccnc3)cc2)cc1,.,.,.,.,.,.,/,/,/,/,/
Clc1ccc(CSc2snnc2-c2ccccc2)cc1,-8.57,-12.1,.,.,.,.,30.5%,.,45.0%,96.3,.
O=S(=O)(Nc1ccc(Br)cc1)N1CCOCC1,.,.,.,.,.,.,/,/,/,/,/
COc1cc(/C=C2\C(=N)N3N=C(S(C)(=O)=O)SC3=NC2=O)ccc1OCCOc1ccc(C)cc1,.,-9.1,.,10,.,.,.,.,.,75,0.16
Cc1ccc(S(=O)(=O)Oc2ccccc2/C=N/NC(N)=S)cc1,.,.,.,.,.,.,/,/,/,/,/
Cc1nn(Cc2ccc(C(=O)Nc3ccc(C(=O)OC(C)C)cc3)o2)c(C)c1Cl,-10,-9.5,.,.,.,.,56%,.,.,107,.
CCOc1ccc(OCCSc2nnnn2C2CCCCC2)cc1,-14.1,-12.1,.,.,.,.,68.0%,.,44.0%,118.3,0.156
O=C(Nc1nc2ccccc2s1)C1CCCN1S(=O)(=O)c1ccc(Cl)cc1 (centres undefined),.,.,.,.,.,.,/,/,/,/,/
NC(=O)C1CCN(CC(=O)Nc2cccc(C(=O)Nc3cccc(C(F)(F)F)c3)c2)CC1,.,.,.,.,.,.,/,/,/,/,/
CC1CC2(CCCCC2)Nc2ccc3ccccc3c21 (centres undefined),.,.,.,.,.,.,/,/,/,/,/
O=S(Cc1cc(Oc2ccccc2)nc(-c2ccccc2)n1)c1ccccc1 (centres undefined),-18.1,-9.96,.,.,.,.,70.0%,.,37.0%,115.0,.
Cc1ccccc1CN(C)C(C)C(=O)Nc1ccccc1F (centres undefined),-14,-11,.,.,.,.,58%,.,44%,114,.
CC(C)NC(=O)c1cnc(N2CCN(c3ccccn3)CC2)c2ccccc12,.,.,.,.,.,.,/,/,/,/,/
O=C(Nc1ccccc1-c1ccccc1)c1cc(C(F)(F)F)cc(C(F)(F)F)c1,.,.,.,.,.,.,/,/,/,/,/
Cc1ccc(Cl)c(OCCCN(C)Cc2ccccc2)c1,.,.,.,.,.,.,.,.,.,/,/
Cc1ccsc1CN(C)CC(=O)Nc1ccc([N+](=O)[O-])cc1Cl,-20.6,-9.55,.,.,.,.,64.5%,.,48.5%,135.0,0.126
CC(=O)N1N=C(c2cccc(Cl)c2)OC1c1cccc([N+](=O)[O-])c1 (centres undefined),.,.,.,.,.,.,/,/,/,/,/
Cc1onc(-c2ccccc2Cl)c1C(=O)N(Cc1nc(-c2ccccc2)no1)C1CCCCC1,-9.7,.,.,.,.,.,30%,.,32%,90,0.15
CN(CC(=O)Nc1cc(Cl)cc(Cl)c1)Cc1cccs1,-14,-13,.,.,.,.,63%,.,44%,122,0.16
COc1ccc(C(=O)COC(=O)CNC(=O)c2ccccc2)cc1F,/,.,/,/,/,/,/,/,/,/,/
COc1cccc(CNCC(O)(c2ccc(Cl)cc2)c2ccc(Cl)cc2)c1,-13,.,.,7,.,.,.,.,38%,139,0.15
SMILES,KCNK9 block,KCNK3 inh,hERG protect,KCNQ1 block,Kir21 inh,KCNQ1 pot,KCNK9 inh conf,Kir2-1 spec,KCNK9 uninduced,KCNK3 confirm,KCNK3 noninduced
Cc1ccc(C)c(S(=O)(=O)N2CCN(C(=O)Cn3cnc4c3c(=O)n(C)c(=O)n4C)CC2)c1,.,.,.,.,.,.,/,/,/,/,/
CN1CC=C2C(C#N)=C(N)C(C#N)(C#N)[C@H](c3ccoc3)[C@H]2C1,.,.,.,.,.,.,/,/,/,/,/
Cc1cnc(C(=O)OC(C(=O)c2c[nH]c3ccccc23)c2ccccc2)cn1 (centres undefined),-19.7,-10.6,.,.,.,.,78.5%,.,35.0%,108.0,.
Cc1ccc(N2C(=O)c3ccccc3C2Nc2ccc(S(=O)(=O)N3CCCCC3)cc2)nc1 (centres undefined),-11,-10,.,.,.,.,.,.,30%,121,0.15
N/C(=N\OC(=O)c1cccc(Cn2cc(C(F)(F)F)ccc2=O)c1)c1ccc(Cl)cc1,-12,.,.,.,.,.,46%,.,.,/,/
O=C(c1ccco1)N1c2ccccc2Sc2ccccc21,-9.4,-9.23,.,.,.,.,31.0%,.,30.5%,116.3,.
Cc1cc(C)nc(NC(=NCCc2c[nH]c3ccccc23)NC(=O)c2ccco2)n1,-15.2,-9.01,.,.,.,.,30.0%,.,.,134.7,0.152
COC(=O)[C@H](CCSC)NC(=O)N1CCN(c2cccc(C(F)(F)F)c2)CC1,-8.77,.,.,.,.,.,57.5%,.,.,84.3,.
FC(F)(F)c1ccc(/C=N/n2c(C3CCCCC3)n[nH]c2=S)cc1,.,.,.,.,.,.,/,/,/,/,/
Cc1nc(NCCc2ccccc2)c2oc3ccccc3c2n1,-12.7,-10.4,.,.,.,.,55.5%,.,.,131.0,0.122
